Bioassay records from PubChem BioAssay.
RAD54 inh = blocks human RAD54 Holliday junction branch migration; FAM/BHQ fluorescence; AID 602329; 360,000 compounds, 0.14% hits; inhibition, % at 10.4 µM; Q92698;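 active = mean normalized replicate activity at least 40 and at least half of replicates scoring 40 or more; inconclusive = only one of the two criteria met; inactive = mean below 40 and under half of replicates reaching 40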;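 note: 0% = median of neutral control wells and 100% = median of positive control wells; inhibitors cause a drop in the FAM fluorescence signal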
Target sequence (Q92698 whole entry, looked up): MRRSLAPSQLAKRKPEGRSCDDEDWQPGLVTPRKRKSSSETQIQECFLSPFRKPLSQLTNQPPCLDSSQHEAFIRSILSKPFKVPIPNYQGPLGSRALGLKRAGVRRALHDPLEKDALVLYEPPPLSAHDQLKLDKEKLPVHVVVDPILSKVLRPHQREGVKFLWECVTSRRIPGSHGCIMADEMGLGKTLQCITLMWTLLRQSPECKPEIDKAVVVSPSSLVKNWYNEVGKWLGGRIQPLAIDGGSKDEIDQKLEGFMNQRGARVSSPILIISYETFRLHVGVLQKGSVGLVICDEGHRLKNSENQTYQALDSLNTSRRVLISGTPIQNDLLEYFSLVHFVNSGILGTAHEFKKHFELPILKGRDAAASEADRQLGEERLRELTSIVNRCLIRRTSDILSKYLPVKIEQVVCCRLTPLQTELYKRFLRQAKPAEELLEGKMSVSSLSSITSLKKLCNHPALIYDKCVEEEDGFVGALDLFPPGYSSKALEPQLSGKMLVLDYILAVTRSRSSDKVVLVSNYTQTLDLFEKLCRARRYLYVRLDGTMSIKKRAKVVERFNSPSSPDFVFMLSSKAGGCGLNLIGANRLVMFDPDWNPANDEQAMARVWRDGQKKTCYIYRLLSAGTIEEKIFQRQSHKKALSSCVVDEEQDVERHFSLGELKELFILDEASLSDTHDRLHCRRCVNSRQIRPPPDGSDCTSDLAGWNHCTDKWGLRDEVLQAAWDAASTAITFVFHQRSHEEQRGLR
MLL AF4-AF9 inh = blocks AF4 peptide binding to human AF9. inhibition, % at 10 µM. AlphaScreen, biotin-AF4 peptide binding to FLAG-AF9. 350,000 compounds, 0.47% hits. P42568;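 active = every replicate reaching a set inhibition limit, whatever the replicate mean, cut at about 25% in these data; inconclusive = mean inhibition reaches that limit but some replicates miss it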;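 note: 0% = plate neutral control median and 100% = total signal loss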
INS-1E GSIS act = primary screen for activators of insulin secretion dependent on glucose, INS-1E cells, GLuc reporter luminescence; INS-1E GLuc reporter insulin secretion, 2-3 h; activation, % at 16.6 µM; 370,000 compounds, 0.61% hits; AID 743287;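 active = lowest replicate activation of at least 40%, so every replicate reaches that level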;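 note: 0% = median of neutral control wells and 100% = median of IBMX positive control wells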
RAD52 inh = inhibitors of human RAD52 DNA annealing; P43351; recombinant RAD52 DNA annealing, FRET fluorescence; inhibition, % at 18.7 µM; 360,000 compounds, 0.46% hits; AID 651710;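 active = every replicate showing at least 50% inhibition; inconclusive = mean inhibition at least 50% but not in every replicate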
Ecoli rRNA inh = selective bacterial rRNA inhibition in E. coli; 350,000 compounds, 1.6% hits; AID 720706; E. coli WT GFP vs humanized-ribosome RFP mutants, fluorescence, 24 h; stronger effect = lower value; DMSO median 0, no signal -100; GFP signal change (wild-type ribosome), % (no concentration beside the values);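 active = significant combined selectivity score with lowered wild-type GFP, culture density cut under 30%, mutant RFP and density less affected; inactive = any of these conditions unmet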
E-selectin induc = E-selectin induction on HUVECs. HUVEC E-selectin immunofluorescence imaging; normalized: neutral wells 0, TNF-alpha wells 100. activation, % at 7.58 µM. 260,000 compounds, 0.37% hits;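 active = mean E-selectin-positive cell signal at least 10% of the positive control, reached in at least 60% of replicates, without over 20% cell loss; inconclusive = no rule given, readout overlaps actives, possibly toxicity-flagged; inactive = the rest, including those meeting only one limit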
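Read-out: % PE-positive cells | Test system: HUVEC | Doses: One compound dose added by pin transfer | Buffer or medium: EGM-2 over gelatin coat | Signal: Immunofluorescence imaging | Benchmarks: TNF-alpha, DMSO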
* = called active by the depositor; ? = inconclusive; · = no result given. This is a sample that favours compounds with a hit; in the whole collection about 2.6% have one here.

SMILES	RAD54 inh	MLL AF4-AF9 inh	INS-1E GSIS act	RAD52 inh	Ecoli rRNA inh	E-selectin induc
CCC(C)NC(=O)c1cn(-c2cccc(OC)c2)c(=O)c2ccccc12 (centres undefined)	-1	-1	2	-4	6	1
Cc1ccc(-c2csc(NC(=O)CCCc3cccs3)n2)cc1	·	·	98*	·	·	·
COc1ccccc1-c1nnc(NC(=O)CSc2nncn2C)s1	·	-3	11	-15	-3	37*
CS(=O)(=O)N1C[C@H](O)COC[C@H]2O[C@@H](CC(=O)NCc3ccccc3)CC[C@@H]21	1	-1	4	2	3	0
COCc1[nH]nc2c1C(c1ccc(F)cc1)NC2=O (centres undefined)	·	-4	0	-7	13	0
O=C(Nc1cccc(Cl)c1)OC1CCCCc2cccnc21 (centres undefined)	·	-2	-27	-3	-24*	5
COc1ccc(C(=O)N2c3cc4c(cc3C(C)=CC2(C)C)OCO4)cc1	-1	32*	·	·	·	·
Cc1cc(C(=O)COC(=O)c2ccc(Br)o2)c(C)n1C	-11	9	8	-13	-23*	3
C[C@H](NC(=O)c1ccccc1)C(=O)Nc1nc(-c2ccccn2)cs1	·	-2	0	-23	-29	0
COc1ccc2[nH]cc(CCNC(=O)C3CC(=O)N(c4ccc(Cl)cc4)C3)c2c1 (centres undefined)	-3	3	-6	-14	-24*	·
CCOC(=O)Cc1csc(NC(=O)c2ccc(OC)c(OC)c2)n1	6	·	55*	·	·	·
COc1ccc(NC(=S)Nc2ccc(C)c(Cl)c2)cc1OC	-4	7	15	-9	-40	4
CC(C)C#Cc1ccc2c(c1)O[C@H](CN(C)Cc1ccncc1)[C@H](C)CN([C@@H](C)CO)S2(=O)=O	-3	·	2	·	-4	4
CCC(=O)Nc1ccc2c(c1)C(=O)N(C)C[C@@H](OC)[C@@H](C)CN(C(=O)c1ccncc1)[C@@H](C)CO2	-6	1	4	-8	1	0
C[n+]1c2n(c3ccccc31)N=C(c1ccc(-c3ccccc3)cc1)CS2	·	19	-36	71*	-58	·
Cc1ccc(NCCCn2cnc3c(OCc4ccccc4)ncnc32)cc1C	5	?	-11	-6	-21*	0
C[C@@H]1CCCCO[C@@H](CN(C)Cc2ccncc2)[C@@H](C)CN([C@H](C)CO)C(=O)c2cc(NS(=O)(=O)c3cn(C)cn3)ccc2O1	-5	-6	50	-4	-1	0
CN(C)c1ccc(/C=N/NC(=O)c2nnn(-c3nonc3N)c2CN(C)c2ccccc2)cc1	-8	3	26	-21	6	·
CCCNC(=O)Nc1ccc2c(c1)C(=O)N(C)[C@@H]1CC[C@H](CC(=O)O)O[C@H]1CO2	-7	·	2	·	3	0
C[C@@H]1CN([C@H](C)CO)C(=O)c2cc(C#C[C@@H](C)O)cnc2O[C@@H]1CN(C)C(=O)Cc1ccncc1	8	-2	32	-32	3	-1
COc1cc2c(cc1OC)C(Cc1ccc(O)cc1)NCC2 (centres undefined)	6	6	70*	-2	8	0
CCOc1ccc2ccc(OCC)c(/C=N/n3cnnc3)c2c1	10	-4	40*	2	-27*	0
COc1ccc(CCC2(C)NC(=O)N(C(C)C(=O)N3c4ccccc4CC3C)C2=O)cc1 (centres undefined)	2	2	-52	-10	-18*	·
COc1ccc(C(=O)/C=C/c2ccc(O)cc2)cc1	0	-2	-5	-18	·	·
C[C@H]1CN([C@@H](C)CO)C(=O)Cc2cc(NS(C)(=O)=O)ccc2O[C@@H]1CN(C)C(=O)Nc1ccc2c(c1)OCO2	0	-13	10	13	0	-1
SMILES	RAD54 inh	MLL AF4-AF9 inh	INS-1E GSIS act	RAD52 inh	Ecoli rRNA inh	E-selectin induc
COc1ccc(CC(N)c2csc(NC(=O)Nc3cc(OC)ccc3OC)n2)cc1 (centres undefined)	11	31*	-28	-22	-64	0
CCOc1ccc(OCc2ccc(C(=O)N3CCc4ccccc4C3)o2)cc1	-7	4	-29	-25	-28*	·
CC(CCc1ccccc1)NC(=O)c1ccccc1Cl (centres undefined)	6	3	3	-6	3	0
COc1cccc(Cl)c1NC(=O)N1CCN(c2ccnc3cc(Cl)ccc23)CC1	·	2	-18	-17	-32*	0
O=C(O)c1cccnc1Sc1ccccc1Cl	4	-19	21	-16	6	·
Cc1ccc(NC(=O)Nc2ccon2)cc1Cl	-5	-2	18	-10	-34*	0
CC1Nc2ncnc(N3CCc4ccccc4C3)c2N(Cc2ccc(Cl)cc2)C1=O (centres undefined)	0	·	74*	-103	-9	·
CC(C)NC(=O)N(C)C[C@@H]1OCCCC[C@@H](C)Oc2ccc(NC(=O)NC3CCCCC3)cc2C(=O)N([C@H](C)CO)C[C@@H]1C	·	·	3	·	0	0
CCn1cc(S(=O)(=O)NCCc2ccc(OC)c(OC)c2)cn1	-8	-1	48*	-11	6	0
O=C(N/N=C/c1ccc(O)cc1)Nc1cccc2nsnc12	·	4	6	-12	-31*	18
O=C(Nc1ccccc1F)N1CCCCN2[C@@H](CO)[C@H](c3ccc(-c4cccnc4)cc3)[C@@H]2C1	-5	1	-2	-6	-19*	0
C[C@@H]1CN([C@@H](C)CO)C(=O)c2cc(NS(=O)(=O)c3ccccc3)ccc2O[C@H]1CN(C)Cc1ccccc1	6	-2	7	8	0	1
CCOC(=O)C1CCCN(C(=O)C(=O)Nc2ccc3nc4n(c(=O)c3c2)CCCCC4)C1 (centres undefined)	7	-16	12	-7	-17*	13
C[C@@H]1CN([C@@H](C)CO)C(=O)c2cccc(NS(=O)(=O)c3ccc(Cl)cc3)c2O[C@H]1CN(C)C(=O)Nc1ccc2c(c1)OCO2	-1	-2	-13	8	-3	98*
COCC(=O)Nc1ccc2c(c1)OC[C@@H](C)N(Cc1cc(F)ccc1F)C[C@H](C)[C@H](OC)CN(C)C2=O	12	0	-6	0	-7	0
COc1ccc(S(=O)(=O)N[C@H]2CC[C@H](CCn3cc(-c4ccccc4F)nn3)O[C@@H]2CO)cc1	-7	2	-24	·	-9	0
O=C(C(=O)N1CCC(CNS(=O)(=O)c2ccc(F)c(F)c2)CC1)c1cc2ccccc2o1	·	3	-11	-26	-12*	0
O=C(NCc1ccc(F)cc1)c1ccccc1OCc1ccccc1	-1	-20	-4	7	-38*	·
